According to ChEMBL document CHEMBL1921722, “In vitro and in vivo evaluation of select kahalalide F analogs with antitumor and antifungal activities” (Bioorg Med Chem, 2011):
≈ marks a conversion by molar mass, not a printed value.

Tests used:
MOLT-4 [1] = experiment: Cytotoxicity against human MOLT4 cells assessed as cell growth at 8 nM by sulforhodamine B assay relative to control; type: functional; conditions: read-out: Activity
SF-295 = experiment: Cytotoxicity against human SF295 cells assessed as cell growth at 800 nM by sulforhodamine B assay relative to control; type: functional; conditions: read-out: Activity
HCT-116 [2] = experiment: Cytotoxicity against human HCT116 cells assessed as cell growth at 800 nM by sulforhodamine B assay relative to control; type: functional; conditions: read-out: Activity
PC-3 = experiment: Cytotoxicity against human PC3 cells assessed as cell growth at 80 nM by sulforhodamine B assay relative to control; type: functional; conditions: read-out: Activity
ACHN = experiment: Cytotoxicity against human ACHN cells assessed as cell growth at 8 nM by sulforhodamine B assay relative to control; type: functional; conditions: read-out: Activity
How it was run: (§1)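 Run at NCI in the DTP 60-cell-line human tumor panel by standard procedure. Compounds were first screened at a single concentration, then tested at five tenfold-spaced concentrations. GI50 is the concentration reducing treated-cell growth to half that of untreated controls; TGI is the concentration completely halting growth.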

Hs-578T [3] = experiment: Cytotoxicity against human Hs578T cells by sulforhodamine B assay; type: functional
How it was run: (§2)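 NCI Developmental Therapeutics Program 60-cell-line human tumor panel screen, run at NCI. A single-concentration pre-screen was followed by a five-concentration dose-response in 10-fold steps. GI50 is the concentration that reduces growth of treated cells to half that of untreated control cells. TGI is the concentration that completely halts growth.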

HCT-116 [4] = experiment: Cytotoxicity against human HCT116 cells assessed as cell growth at 8 uM by sulforhodamine B assay relative to control; type: functional; conditions: read-out: Activity
SW-620 = experiment: Cytotoxicity against human SW620 cells assessed as cell growth at 80 nM by sulforhodamine B assay relative to control; type: functional; conditions: read-out: Activity
NCI-H23 [5] = experiment: Cytotoxicity against human NCI-H23 cells assessed as cell growth at 80 nM by sulforhodamine B assay relative to control; type: functional; conditions: read-out: Activity
NCI/ADR-RES [6] = experiment: Cytotoxicity against human NCI/ADR-RES cells assessed as cell growth at 80 uM by sulforhodamine B assay relative to control; type: functional; conditions: read-out: Activity
NCI/ADR-RES [7] = experiment: Cytotoxicity against human NCI/ADR-RES cells assessed as cell growth at 80 nM by sulforhodamine B assay relative to control; type: functional; conditions: read-out: Activity
HOP-92 [8] = experiment: Cytotoxicity against human HOP92 cells assessed as cell growth at 80 uM by sulforhodamine B assay relative to control; type: functional; conditions: read-out: Activity
COLO 205 = experiment: Cytotoxicity against human COLO205 cells assessed as cell growth at 80 nM by sulforhodamine B assay relative to control; type: functional; conditions: read-out: Activity; how it was run: as §1
HT-29 [9] = experiment: Cytotoxicity against human HT-29 cells assessed as cell growth at 80 uM by sulforhodamine B assay relative to control; type: functional; conditions: read-out: Activity
NCI-H23 [10] = experiment: Cytotoxicity against human NCI-H23 cells assessed as cell growth at 80 uM by sulforhodamine B assay relative to control; type: functional; conditions: read-out: Activity
TK-10 [11] = experiment: Cytotoxicity against human TK10 cells assessed as cell growth at 80 uM by sulforhodamine B assay relative to control; type: functional; conditions: read-out: Activity
UO-31 = experiment: Cytotoxicity against human UO31 cells assessed as cell growth at 800 nM by sulforhodamine B assay relative to control; type: functional; conditions: read-out: Activity
U-251 = experiment: Cytotoxicity against human U251 cells assessed as cell growth at 80 uM by sulforhodamine B assay relative to control; type: functional; conditions: read-out: Activity
Hs-578T [12] = experiment: Cytotoxicity against human Hs578T cells assessed as cell growth at 80 uM by sulforhodamine B assay relative to control; type: functional; conditions: read-out: Activity
786-0 = experiment: Cytotoxicity against human 786-0 cells assessed as cell growth at 800 nM by sulforhodamine B assay relative to control; type: functional; conditions: read-out: Activity; how it was run: as §1
HT-29 [13] = experiment: Cytotoxicity against human HT-29 cells assessed as cell growth at 8 nM by sulforhodamine B assay relative to control; type: functional; conditions: read-out: Activity
TK-10 [14] = experiment: Cytotoxicity against human TK10 cells assessed as cell growth at 8 uM by sulforhodamine B assay relative to control; type: functional; conditions: read-out: Activity
NCI-H322M [15] = experiment: Cytotoxicity against human NCI-H322M cells by sulforhodamine B assay; type: functional; how it was run: as §2
HCT-15 = experiment: Cytotoxicity against human HCT15 cells assessed as cell growth at 8 nM by sulforhodamine B assay relative to control; type: functional; conditions: read-out: Activity
HT-29 [16] = experiment: Cytotoxicity against human HT-29 cells assessed as cell growth at 800 nM by sulforhodamine B assay relative to control; type: functional; conditions: read-out: Activity
KM12 = experiment: Cytotoxicity against human KM12 cells assessed as cell growth at 8 uM by sulforhodamine B assay relative to control; type: functional; conditions: read-out: Activity
K562 = experiment: Cytotoxicity against human K562 cells assessed as cell growth at 8 uM by sulforhodamine B assay relative to control; type: functional; conditions: read-out: Activity
[17] = Acute toxicity in ip dosed athymic nude mouse assessed as mortality after 24 days; type: organism-based; conditions: in vivo
How it was run: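 Female athymic nude mice, non-tumored; single IP injection, one mouse per dose level, 400, 200 and 100 mg/kg first, then 50, 25 and 12.5 mg/kg. Dose volume 0.1 ml/10 g body weight. Body weight and survival monitored; animals sacrificed on >20% weight loss or other significant toxicity.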

Malme-3M = experiment: Cytotoxicity against human MALME-3M cells by sulforhodamine B assay; type: functional; how it was run: as §2
SF-539 = experiment: Cytotoxicity against human SF539 cells by sulforhodamine B assay; type: functional; how it was run: as §2
NCI-H322M [18] = experiment: Cytotoxicity against human NCI-H322M cells assessed as cell growth at 800 nM by sulforhodamine B assay relative to control; type: functional; conditions: read-out: Activity
HL-60(TB) = experiment: Cytotoxicity against human HL-60(TB) cells assessed as cell growth at 80 uM by sulforhodamine B assay relative to control; type: functional; conditions: read-out: Activity
UACC-62 = experiment: Cytotoxicity against human UACC62 cells assessed as cell growth at 8 uM by sulforhodamine B assay relative to control; type: functional; conditions: read-out: Activity
HOP-92 [19] = experiment: Cytotoxicity against human HOP92 cells assessed as cell growth at 80 nM by sulforhodamine B assay relative to control; type: functional; conditions: read-out: Activity
MOLT-4 [20] = experiment: Cytotoxicity against human MOLT4 cells assessed as cell growth at 8 uM by sulforhodamine B assay relative to control; type: functional; conditions: read-out: Activity
T47D = experiment: Cytotoxicity against human T47D cells by sulforhodamine B assay; type: functional; how it was run: as §2
Cryptococcus neoformans = experiment: Antimicrobial activity against Cryptococcus neoformans ATCC 90113 by CLSI method; type: functional, organism-based
SR = experiment: Cytotoxicity against human SR cells assessed as cell growth at 8 nM by sulforhodamine B assay relative to control; type: functional; conditions: read-out: Activity
EKVX = experiment: Cytotoxicity against human EKVX cells assessed as cell growth at 80 uM by sulforhodamine B assay relative to control; type: functional; conditions: read-out: Activity
SK-MEL-5 = experiment: Cytotoxicity against human SK-MEL-5 cells assessed as cell growth at 80 uM by sulforhodamine B assay relative to control; type: functional; conditions: read-out: Activity

For `C/C=C1\NC(=O)[C@H](Cc2ccccc2)NC(=O)[C@@H](C(C)C)NC(=O)[C@@H]([C@@H](C)CC)NC(=O)[C@H](NC(=O)[C@H](NC(=O)[C@H](CCCNCc2ccc(F)c(C)c2)NC(=O)[C@H]2CCCN2C(=O)[C@H](NC(=O)[C@@H](NC(=O)[C@@H](NC(=O)[C@H](NC(=O)CCCC(C)C)C(C)C)[C@@H](C)O)C(C)C)C(C)C)[C@@H](C)CC)[C@@H](C)OC(=O)[C@H](C(C)C)NC1=O`, the growth at 0.008 µM (MOLT-4 [1]) was 103%, the growth at 0.8 µM (SF-295) was 89% and the growth at 0.8 µM (HCT-116 [2]) was 104%. It also gave a growth at 0.08 µM (PC-3) of 104%, a growth at 0.008 µM (ACHN) of 100% and an LC50 (Hs-578T [3]) greater than 75900 nM. It also gave a GI50 (Hs-578T [3]; read-out: GI50) of 217 nM, a TGI (Hs-578T [3]; read-out: TGI) of 665 nM and a GI50 (Hs-578T [3]; read-out: pGI50 (converted)) of 219 nM. For the same compound, the TGI (Hs-578T [3]; read-out: pTGI (converted)) was 661 nM, the growth at 8 µM (HCT-116 [4]) was -100% and the growth at 0.08 µM (SW-620) was 97%. The growth at 0.08 µM (NCI-H23 [5]) was 100%, the growth at 80 µM (NCI/ADR-RES [6]) was -60% and the growth at 0.08 µM (NCI/ADR-RES [7]) was 88%. It also gave a growth at 80 µM (HOP-92 [8]) of -91%, a growth at 0.08 µM (COLO 205) of 90% and a growth at 80 µM (HT-29 [9]) of 21%. For the same compound, the growth at 80 µM (NCI-H23 [10]) was -82%, the growth at 80 µM (TK-10 [11]) was -9% and the growth at 0.8 µM (UO-31) was 92%. For the same compound, the growth at 80 µM (U-251) was -89%, the growth at 80 µM (Hs-578T [12]) was -30% and the growth at 0.8 µM (786-0) was 96%. For the same compound, the growth at 0.008 µM (HT-29 [13]) was 100%, the growth at 8 µM (TK-10 [14]) was -71% and the LC50 (NCI-H322M [15]) was 457 nM. For the same compound, the GI50 (NCI-H322M [15]; read-out: GI50) was 131 nM, the TGI (NCI-H322M [15]; read-out: TGI) was 244 nM and the GI50 (NCI-H322M [15]; read-out: pGI50 (converted)) was 132 nM. It also gave a TGI (NCI-H322M [15]; read-out: pTGI (converted)) of 245 nM, a growth at 0.008 µM (HCT-15) of 100% and a growth at 0.8 µM (HT-29 [16]) of -52%. The growth at 8 µM (KM12) was -85%, the growth at 8 µM (K562) was -43% and the MTD at 576 h [17] was 12.5 mg/kg. It also gave a GI50 (Malme-3M) of 1480 nM, a GI50 (SF-539) of 1290 nM and an LC50 (SF-539) of 4370 nM. The TGI (SF-539; read-out: pTGI (converted)) was 2400 nM, the growth at 0.8 µM (NCI-H322M [18]) was -90% and the growth at 80 µM (HL-60(TB)) was -37%. For the same compound, the growth at 8 µM (UACC-62) was -98%, the growth at 0.08 µM (HOP-92 [19]) was 105% and the growth at 8 µM (MOLT-4 [20]) was -5%. For the same compound, the GI50 (T47D; read-out: GI50) was 144 nM, the TGI (T47D; read-out: TGI) was 327 nM and the GI50 (T47D; read-out: pGI50 (converted)) was 145 nM. The TGI (T47D; read-out: pTGI (converted)) was 331 nM, the IC50 (Cryptococcus neoformans) was 950 nM and the MFC (Cryptococcus neoformans) was 10 µM (≈ 16 µg/mL). It also gave an MIC (Cryptococcus neoformans) of 5 µM (≈ 8 µg/mL), a growth at 0.008 µM (SR) of 90% and a growth at 80 µM (EKVX) of -59%. It also gave a growth at 80 µM (SK-MEL-5) of -100%.
